Here are results for 12 compounds from ChEMBL document CHEMBL4020844, “Regio- and Stereospecific Synthesis of Oridonin D-Ring Aziridinated Analogues for the Treatment of Triple-Negative Breast Cancer via Mediated Irreversible Covalent Warheads” (J Med Chem, 2018).

Series [1] in a line: Drug level in pH 7.4 deuterated phosphate buffer treated with (2R,3'S,3a'R,3a1'R,6a'R,7'S,11'S,11a'S)-7',11'-Dihydroxy-5',5',8',8'-tetramethyldecahydro-2'H-spiro[aziridine-2,15'-[6a,11a]-(epoxymethano)[3,3a1]ethanophenanthro[1,10-de][1,3]dioxin]-14'-one at 10 mg after 5 hrs in presence of 1.5 to 2 equiv of GSH by HRMS analysis.
Series [2] can be described thus: Antiproliferative activity against human LX2 cells by alamar blue assay. The class given is functional, cell-based. The conditions noted are these: LX-2.
Series [3] in a line: Potency index, ratio of oridonin IC50 to compound IC50 for human LX2 cells. The format is functional.
Series [4] relates to MDA-MB-231. As to the kind of experiment: Antiproliferative activity against human MDA-MB-231 cells after 72 hrs by MTT assay. The format is functional, cell-based. An outline of the steps: (§1)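 MTT proliferation assay. Cells were seeded at 1 × 10^4 per well and exposed to DMSO or compound at 0.1, 0.33, 1.0, 3.3 and 10 μM for 72 h. MTT reagent was added, and OD at 560 nm was read after 1 h at 37°C. Each concentration was tested in quadruplicate wells.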

The next series deals with MCF7. As to the kind of experiment: Antiproliferative activity against human MCF7 cells after 72 hrs by MTT assay. The format is functional, cell-based. An outline of the steps:
as §1
A general note: Tetrazolium assays rely on reduction of a dye to a coloured formazan, in cell work by metabolically active cells.

Series [5] is described as follows: Glutathione reactivity in pH 7.4 deuterated phosphate buffer assessed as GSH adduct formation at 10 mg up to 10 mins in presence of 1.5 to 2 equiv of GSH by HRMS analysis.
Series [6] is described as follows: Toxicity in ip dosed ddYS mouse implanted with mouse ehrlich carcinoma cells administered once daily for 7 consecutive days measured for 40 days. The conditions noted are these: in vivo. The class given is organism-based.
In series [7] the test system is MDA-MB-231. As to the kind of experiment: Antitumor activity against human MDA-MB-231 cells xenografted in nude mouse assessed as tumor growth inhibition at 10 mg/kg, ip daily for 10 days. The format is functional, organism-based. An outline of the steps:
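Orthotopic model: female nude mice, 6–8 weeks old. MDA-MB-231 cells (1.0 × 10^6 in PBS) were injected into the no. 3 mammary fat pad, and mice were randomized into 4 groups. Once tumors reached 80–100 mm3, mice received 10 or 15 mg/kg daily by intraperitoneal injection in DMSO vehicle. Tumor volume (0.5 × L × W2) and body weight were measured daily. Mean ± SEM.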
On the technique in general: In xenograft studies the graft and the host belong to different species.

Series [8] in a line: Stability in mouse microsomes. The format is ADME, Microsome.
The subject of series [9] is Plasma. As to the kind of experiment: Stability in human plasma up to 5 hrs. The class given is ADME, cell-free.
Series [10] in a line: Glutathione reactivity in pH 7.4 deuterated phosphate buffer assessed as reaction half life at 10 mg up to 10 mins in presence of 1.5 to 2 equiv of GSH by 1H NMR analysis. The class given is physicochemical.
The test system of series [11] is Plasma. As to the kind of experiment: Stability in mouse plasma up to 5 hrs. The class given is ADME, cell-free.
A short description of series [12]: Stability in rat microsomes. The format is ADME, Microsome.
In series [13] the test system is Plasma. As to the kind of experiment: Stability in rat plasma up to 5 hrs. The class given is ADME, cell-free.
A short description of series [14]: Stability in human microsomes. The class given is ADME, Microsome.
Series [15] can be described thus: Drug level in pH 7.4 deuterated phosphate buffer treated with oridonin at 10 mg up to 10 mins in presence of 1.5 to 2 equiv of GSH by HRMS analysis.
Series [16] in a line: Drug level in pH 7.4 deuterated phosphate buffer treated with (2R,3'S,3a'R,3a1'R,6a'R,7'S,11'S,11a'S)-1-Acryloyl-7',11'-dihydroxy-5',5',8',8'-tetramethyldecahydro-2'H-spiro[aziridine-2,15'-[6a,11a](epoxymethano)[3,3a1]ethanophenanthro[1,10-de][1,3]-dioxin]-14'-one at 10 mg after 1 hr in presence of 1.5 to 2 equiv of GSH by HRMS analysis.
A short description of series [17]: Glutathione reactivity in pH 7.4 deuterated phosphate buffer assessed as reaction half life at 10 mg up to 24 hrs in presence of 1.5 to 2 equiv of GSH by 1H NMR analysis. The class given is physicochemical. The conditions noted are these: pH 7.4, 24 h.
Series [18] is described as follows: Glutathione reactivity in pH 7.4 deuterated phosphate buffer assessed as GSH adduct formation at 10 mg after 5 hrs in presence of 1.5 to 2 equiv of GSH by HRMS analysis.
Series [19] is described as follows: Glutathione reactivity in pH 7.4 deuterated phosphate buffer at 10 mg after 20 hrs in presence of 1.5 to 2 equiv of GSH by 1H NMR analysis.

The structures appear in SMILES notation. pIC50: −log10 of the molar value. The source made the active and inactive calls. No cut-off for these calls is given here.

For the compound `CC1(C)O[C@@H]2[C@H]3CC[C@H]4[C@@]56CO[C@@](O1)([C@@H](O)[C@@H]5C(C)(C)CC[C@@H]6O)[C@@]24C(=O)C3(N)CSCC(NC(=O)CC[C@H](N)C(=O)O)C(=O)NCC(=O)O` (some centres undefined), the Drug metabolism result in series [1] is reported as “Metabolite detected”.

As a reminder, the pIC50 is the negative decadic logarithm of the IC50, by convention in mol/L. A higher pIC50 goes with a low IC50. `C=C1C(=O)[C@]23[C@H](O)[C@H]1CC[C@H]2[C@]12C=CCC(C)(C)[C@H]1[C@H](O)[C@]3(O)OC2` had a pIC50 in series [2] of 6.31. The “Ratio IC50” value in [3] is on record as 10.

For the compound `CCC(=O)N1CC12C(=O)[C@@]13[C@@H]4OC(C)(C)O[C@@]15OC[C@@]1([C@H]([C@@H]5O)C(C)(C)CC[C@@H]1O)[C@@H]3CC[C@H]42` (some centres undefined), the result in the series on MDA-MB-231 [4] and in the series with MCF7 was inactive.

By LD50 is commonly meant the dose at which mortality reaches 50%. Read a low LD50 as a more toxic substance. For orientation: half-life means the time in which the quantity being followed falls by half. In the case of `C=C1C(=O)[C@]23[C@H](O)[C@H]1CC[C@H]2[C@@]12CO[C@]3(O)[C@@H](O)[C@@H]1C(C)(C)CC[C@@H]2O` [ORIDONIN], the Drug metabolism result in series [5] is given as “Metabolite detected”. In [6], the LD50 at 960 h stood at 37.5 mg/kg. The pIC50 is 4.53 in the series with MDA-MB-231 [4] (MDA-MB-231, 72 h) and 5.17 in the series on MCF7 (MCF7, 72 h). Further, the TGI entry in the series with MDA-MB-231 [7] is “Active”. For the same compound, the Stability result (in [8]; with Plasma [9]; in the series on Plasma [11]; in [12]; with Plasma [13]; in series [14]) was “Stable” throughout. Moreover, in series [10] (deuterated phosphate buffer with glutathione (GSH), pH 7.4), the half-life was less than 1 min.

Regarding `CC1(C)CC[C@H](O)[C@]23CO[C@@](O)([C@@H](O)[C@H]12)[C@]12C(=O)C(CSCC(NC(=O)CC[C@H](N)C(=O)O)C(=O)NCC(=O)O)[C@H](CC[C@@H]31)[C@H]2O` (some centres undefined), in [15], the Drug metabolism result is listed as “Metabolite detected”.

Turning to `C=C1C(=O)[C@]23[C@H](OC(=O)[C@H](C)N)[C@H]1CC[C@H]2[C@@]12CO[C@@]3(O)[C@@H](O)[C@@H]1C(C)(C)CC[C@@H]2O.O=C(O)C(F)(F)F`, the Drug metabolism entry in [10] (in vitro, pH 7.4, 10 min) was “Metabolite_Detected”.

As for `C=CCNc1nc2c(s1)CC(C)(C)[C@H]1[C@H](O)[C@]3(O)OC[C@@]21[C@@H]1CC[C@@H]2[C@@H](O)[C@@]13C(=O)C21CN1C(=O)OCC1c2ccccc2-c2ccccc21` (some centres undefined), the outcome in the series with MDA-MB-231 [4] and in the series with MCF7 was Active.

As for `C=CCNc1nc2c(s1)CC(C)(C)[C@H]1[C@H](O)[C@]3(O)OC[C@@]21[C@@H]1CC[C@@H]2[C@@H](O)[C@@]13C(=O)C21CN1` (some centres undefined), the result in the series with MDA-MB-231 [4] and in the series with MCF7 was Active.

Consider `CC1(C)O[C@@H]2[C@H]3CC[C@H]4[C@@]56CO[C@@](O1)([C@@H](O)[C@@H]5C(C)(C)CC[C@@H]6O)[C@@]24C(=O)C31CN1C(=O)CCSC[C@H](NC(=O)CC[C@H](N)C(=O)O)C(=O)NCC(=O)O` (some centres undefined), for which the Drug metabolism entry in series [16] is recorded as “Metabolite detected”.

For `C=C1C(=O)[C@@]23[C@@H]4OC(C)(C)O[C@@]25OC[C@@]2([C@H]([C@@H]5O)C(C)(C)CC[C@@H]2O)[C@@H]3CC[C@@H]14`, the t1/2 in [10] (gsh, pH 7.4, 10 min) is listed as less than 1 min.

Turning to `CC1(C)O[C@@H]2[C@H]3CC[C@H]4[C@@]56CO[C@@](O1)([C@@H](O)[C@@H]5C(C)(C)CC[C@@H]6O)[C@@]24C(=O)C31CN1` (some centres undefined), the Stability entry (in [8]; in the series on Plasma [9]; in the series on Plasma [11]; in series [12]; with Plasma [13]; in series [14]) was “Stable” in each case. The t1/2 in [17] lay within 4 to 6 h. Moreover, in series [18], the Drug metabolism result is on record as “Metabolite detected”.

Turning to `O=C(O)C1CN1` (centres undefined), the Drug metabolism result in [19] is given as “Metabolite detected”.
